# Values joined by “and” are separate entries in the source; they are usually repeats but may differ in a detail not shown here. Identical values can stand only once.
# Tested on: Fibroblast
# Assay: Multiplex assay against human fibroblast
# Format: toxicity, cell-based
# Method in brief: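 Four dyes were applied at seeding to live cells: Hoechst33342, BioTracker Green Microtubule Cytoskeleton Dye, MitoTracker Red and Annexin V Alexa Fluor 680. Imaging after compound addition used a CQ1 microscope at 37°C and 5% CO2. CellPathfinder machine-learning gating then sorted cells into Hoechst high-intensity objects or normal cells, normal cells into healthy, pyknosed or fragmented nuclei, and pyknosed cells into mitotic or apoptotic, with tubulin, mitochondrial-mass and membrane-permeability phenotypes given as per cents of healthy-nucleus cells.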
# [1] = 12 h, 1 µM, compound concentration 1 uM
# [2] = 12 h, 10 µM, compound concentration 10 uM
# [3] = 24 h, 1 µM, compound concentration 1 uM
# [4] = 24 h, 10 µM, compound concentration 10 uM
# [5] = 48 h, 1 µM, compound concentration 1 uM
# [6] = 48 h, 10 µM, compound concentration 10 uM
smiles,measurement,setting,value
CC(C)(O)C(=O)N1CCN(c2ccc(C(F)(F)F)c(C3=C(c4c[nH]c5ccccc45)C(=O)NC3=O)c2)CC1,Population Apoptotic (%),[1],41% and 32%
same,Population Fragmented Nuclei (%),[1],14% and 30%
same,Population Healthy Nuclei (%),[1],68% and 46%
same,Population Hoechst High Intensity Objects (%),[1],2% and 5%
same,Population Membrane Permeable-Phenotype (%),[1],0% and 5%
same,Population Mitochondria Different-Phenotype (%),[1],9% and 5%
same,Population Mitotic Cells (%),[1],58% and 67%
same,Population Normal (%),[1],97% and 94%
same,Population Pyknosed Nuclei (%),[1],17% and 22%
same,Population Tubulin-Different-Phenotype (%),[1],30% and 56%
same,Total Cell Count,[1],144 and 170
same,Population Apoptotic (%),[2],33% and 35%
same,Population Fragmented Nuclei (%),[2],17% and 26%
same,Population Healthy Nuclei (%),[2],50% and 31%
same,Population Hoechst High Intensity Objects (%),[2],4% and 6%
same,Population Mitochondria Different-Phenotype (%),[2],25% and 10%
same,Population Mitotic Cells (%),[2],66% and 64%
same,Population Normal (%),[2],96% and 93%
same,Population Pyknosed Nuclei (%),[2],32% and 42%
same,Population Tubulin-Different-Phenotype (%),[2],83% and 90%
same,Total Cell Count,[2],125 and 137
same,Population Apoptotic (%),[3],50% and 31%
same,Population Fragmented Nuclei (%),[3],22% and 31%
same,Population Healthy Nuclei (%),[3],61% and 45%
same,Population Hoechst High Intensity Objects (%),[3],1% and 8%
same,Population Membrane Permeable-Phenotype (%),[3],0% and 2%
same,Population Mitochondria Different-Phenotype (%),[3],3% and 8%
same,Population Mitotic Cells (%),[3],50% and 68%
same,Population Normal (%),[3],98% and 91%
same,Population Pyknosed Nuclei (%),[3],16% and 23%
same,Population Tubulin-Different-Phenotype (%),[3],40% and 58%
same,Total Cell Count,[3],161 and 176
same,Population Apoptotic (%),[4],26% and 36%
same,Population Fragmented Nuclei (%),[4],24% and 27%
same,Population Healthy Nuclei (%),[4],40% and 33%
same,Population Hoechst High Intensity Objects (%),[4],7% and 3%
same,Population Membrane Permeable-Phenotype (%),[4],2% and 6%
same,Population Mitochondria Different-Phenotype (%),[4],30% and 20%
same,Population Mitotic Cells (%),[4],73% and 63%
same,Population Normal (%),[4],92% and 96%
same,Population Pyknosed Nuclei (%),[4],34% and 39%
same,Population Tubulin-Different-Phenotype (%),[4],79% and 90%
same,Total Cell Count,[4],131 and 138
same,Population Apoptotic (%),[5],64% and 41%
same,Population Fragmented Nuclei (%),[5],21% and 33%
same,Population Healthy Nuclei (%),[5],61% and 37%
same,Population Hoechst High Intensity Objects (%),[5],5% and 7%
same,Population Membrane Permeable-Phenotype (%),[5],0% and 1%
same,Population Mitochondria Different-Phenotype (%),[5],12% and 15%
same,Population Mitotic Cells (%),[5],36% and 58%
same,Population Normal (%),[5],94% and 92%
same,Population Pyknosed Nuclei (%),[5],17% and 28%
same,Population Tubulin-Different-Phenotype (%),[5],38% and 67%
same,Total Cell Count,[5],155 and 165
same,Population Apoptotic (%),[6],54%
same,Population Fragmented Nuclei (%),[6],33% and 35%
same,Population Healthy Nuclei (%),[6],27% and 25%
same,Population Hoechst High Intensity Objects (%),[6],12% and 6%
same,Population Membrane Permeable-Phenotype (%),[6],0% and 10%
same,Population Mitochondria Different-Phenotype (%),[6],53% and 30%
same,Population Mitotic Cells (%),[6],45%
same,Population Normal (%),[6],87% and 93%
same,Population Pyknosed Nuclei (%),[6],38% and 40%
same,Population Tubulin-Different-Phenotype (%),[6],93% and 83%
same,Total Cell Count,[6],123 and 129
O=C1[C@H](Cc2ccc(O)cc2)N2C(=O)CCN(C(=O)NCc3ccccc3)[C@H]2CN1Cc1cccc2ccccc12,Population Apoptotic (%),[1],32% and 30%
same,Population Fragmented Nuclei (%),[1],18% and 27%
same,Population Healthy Nuclei (%),[1],57% and 45%
same,Population Hoechst High Intensity Objects (%),[1],3% and 2%
same,Population Membrane Permeable-Phenotype (%),[1],0% and 5%
same,Population Mitochondria Different-Phenotype (%),[1],11% and 13%
same,Population Mitotic Cells (%),[1],67% and 69%
same,Population Normal (%),[1],96% and 97%
same,Population Pyknosed Nuclei (%),[1],24% and 26%
same,Population Tubulin-Different-Phenotype (%),[1],47% and 58%
same,Total Cell Count,[1],160 and 152
same,Population Apoptotic (%),[2],35% and 45%
same,Population Fragmented Nuclei (%),[2],18% and 23%
same,Population Healthy Nuclei (%),[2],58% and 45%
same,Population Hoechst High Intensity Objects (%),[2],8% and 9%
same,Population Membrane Permeable-Phenotype (%),[2],0% and 8%
same,Population Mitochondria Different-Phenotype (%),[2],24% and 15%
same,Population Mitotic Cells (%),[2],64% and 55%
same,Population Normal (%),[2],91% and 90%
same,Population Pyknosed Nuclei (%),[2],23% and 30%
same,Population Tubulin-Different-Phenotype (%),[2],84% and 83%
same,Total Cell Count,[2],146 and 144
same,Population Apoptotic (%),[3],42% and 28%
same,Population Fragmented Nuclei (%),[3],16% and 30%
same,Population Healthy Nuclei (%),[3],62% and 47%
same,Population Hoechst High Intensity Objects (%),[3],3% and 2%
same,Population Membrane Permeable-Phenotype (%),[3],3% and 7%
same,Population Mitochondria Different-Phenotype (%),[3],7% and 8%
same,Population Mitotic Cells (%),[3],57% and 71%
same,Population Normal (%),[3],96% and 97%
same,Population Pyknosed Nuclei (%),[3],21% and 22%
same,Population Tubulin-Different-Phenotype (%),[3],49% and 58%
same,Total Cell Count,[3],158 and 147
same,Population Apoptotic (%),[4],44% and 64%
same,Population Fragmented Nuclei (%),[4],15% and 25%
same,Population Healthy Nuclei (%),[4],62% and 47%
same,Population Hoechst High Intensity Objects (%),[4],10% and 7%
same,Population Mitochondria Different-Phenotype (%),[4],44% and 21%
same,Population Mitotic Cells (%),[4],55% and 35%
same,Population Normal (%),[4],89% and 92%
same,Population Pyknosed Nuclei (%),[4],21% and 26%
same,Population Tubulin-Different-Phenotype (%),[4],83%
same,Total Cell Count,[4],141 and 137
same,Population Apoptotic (%),[5],62% and 54%
same,Population Fragmented Nuclei (%),[5],22% and 37%
same,Population Healthy Nuclei (%),[5],59% and 45%
same,Population Hoechst High Intensity Objects (%),[5],7% and 5%
same,Population Membrane Permeable-Phenotype (%),[5],2% and 5%
same,Population Mitochondria Different-Phenotype (%),[5],7% and 6%
same,Population Mitotic Cells (%),[5],37% and 45%
same,Population Normal (%),[5],92% and 94%
same,Population Pyknosed Nuclei (%),[5],17%
same,Population Tubulin-Different-Phenotype (%),[5],54% and 48%
same,Total Cell Count,[5],164 and 135
same,Population Apoptotic (%),[6],85% and 66%
same,Population Fragmented Nuclei (%),[6],21% and 32%
same,Population Healthy Nuclei (%),[6],58% and 53%
same,Population Hoechst High Intensity Objects (%),[6],15% and 10%
same,Population Membrane Permeable-Phenotype (%),[6],0% and 5%
same,Population Mitochondria Different-Phenotype (%),[6],50% and 38%
same,Population Mitotic Cells (%),[6],14% and 33%
same,Population Normal (%),[6],84% and 89%
same,Population Pyknosed Nuclei (%),[6],20% and 14%
same,Population Tubulin-Different-Phenotype (%),[6],85% and 94%
same,Total Cell Count,[6],124 and 119
O=C1c2c(Br)c(Br)c(Br)c(Br)c2C(=O)N1c1ncc[nH]1,Population Apoptotic (%),[1],13.21% and 28%
same,Population Fragmented Nuclei (%),[1],9.34% and 7.04%
same,Population Healthy Nuclei (%),[1],61.54% and 81.22%
same,Population Hoechst High Intensity Objects (%),[1],0%
same,Population Membrane Permeable-Phenotype (%),[1],4.46% and 1.16%
same,Population Mitochondria Different-Phenotype (%),[1],9.82% and 9.25%
same,Population Mitotic Cells (%),[1],86.79% and 72%
same,Population Normal (%),[1],100%
same,Population Pyknosed Nuclei (%),[1],29.12% and 11.74%
same,Population Tubulin-Different-Phenotype (%),[1],16.96% and 14.45%
same,Total Cell Count,[1],182 and 213
same,Population Apoptotic (%),[2],10.81% and 15.56%
same,Population Fragmented Nuclei (%),[2],9.5% and 3.32%
same,Population Healthy Nuclei (%),[2],69.83% and 75.36%
same,Population Hoechst High Intensity Objects (%),[2],0%
same,Population Membrane Permeable-Phenotype (%),[2],6.4% and 1.89%
same,Population Mitotic Cells (%),[2],89.19% and 84.44%
same,Population Normal (%),[2],100%
same,Population Pyknosed Nuclei (%),[2],20.67% and 21.33%
same,Population Tubulin-Different-Phenotype (%),[2],10.4% and 27.67%
same,Total Cell Count,[2],179 and 211
same,Population Fragmented Nuclei (%),[3],11.34% and 5.44%
same,Population Healthy Nuclei (%),[3],70.62% and 82.01%
same,Population Hoechst High Intensity Objects (%),[3],0%
same,Population Membrane Permeable-Phenotype (%),[3],5.84% and 4.08%
same,Population Mitochondria Different-Phenotype (%),[3],7.3% and 2.55%
same,Population Mitotic Cells (%),[3],91.43% and 60%
same,Population Normal (%),[3],100%
same,Population Pyknosed Nuclei (%),[3],18.04% and 12.55%
same,Population Tubulin-Different-Phenotype (%),[3],16.06% and 11.73%
same,Total Cell Count,[3],194 and 239
same,Population Apoptotic (%),[4],11.11% and 20%
same,Population Fragmented Nuclei (%),[4],13.13% and 3.29%
same,Population Healthy Nuclei (%),[4],73.23% and 84.98%
same,Population Hoechst High Intensity Objects (%),[4],0%
same,Population Membrane Permeable-Phenotype (%),[4],3.45% and 5.52%
same,Population Mitochondria Different-Phenotype (%),[4],4.14% and 7.18%
same,Population Mitotic Cells (%),[4],88.89% and 80%
same,Population Normal (%),[4],100%
same,Population Pyknosed Nuclei (%),[4],13.64% and 11.74%
same,Population Tubulin-Different-Phenotype (%),[4],11.72% and 23.2%
same,Total Cell Count,[4],198 and 213
same,Population Fragmented Nuclei (%),[5],10% and 10.04%
same,Population Healthy Nuclei (%),[5],84.21% and 84.56%
same,Population Hoechst High Intensity Objects (%),[5],0%
same,Population Membrane Permeable-Phenotype (%),[5],0.62% and 1.83%
same,Population Mitotic Cells (%),[5],63.64% and 92.86%
same,Population Normal (%),[5],100%
same,Population Pyknosed Nuclei (%),[5],5.79% and 5.41%
same,Population Tubulin-Different-Phenotype (%),[5],6.88% and 17.81%
same,Total Cell Count,[5],190 and 259
same,Population Fragmented Nuclei (%),[6],12.8% and 3.12%
same,Population Healthy Nuclei (%),[6],85.31% and 89.29%
same,Population Hoechst High Intensity Objects (%),[6],0%
same,Population Membrane Permeable-Phenotype (%),[6],1.11% and 2%
same,Population Normal (%),[6],100%
same,Population Pyknosed Nuclei (%),[6],1.9% and 7.59%
same,Total Cell Count,[6],211 and 224

# Source: ChEMBL document CHEMBL5724801, “EUbOPEN Chemogenomics Library - Multiplex” (2024)
